Measurements reported in ChEMBL document CHEMBL1130179, “DNA gyrase inhibitory and antimicrobial activities of some diphenic acid monohydroxamides” (J Med Chem, 1997).
≈ marks a conversion by molar mass, not a printed value. Peptide text beside a SMILES is read from it.

Columns and labels:
[1] = system: Staphylococcus epidermidis; assay: Minimum inhibitory concentration of compound against OC2603 Staphylococcus epidermidis strain; type: functional
In short: (§1)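 Broth microdilution in Luria broth for Gram-positives, 2-fold series 0.015–1000 µg/mL, inoculum about 5 × 10^5 CFU/mL. Incubated overnight at 35 °C; MIC = lowest well concentration with no visible growth.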

[2] = system: Escherichia coli; assay: Minimum inhibitory concentration of compound against Escherichia coli; type: functional
In short: (§2)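 Broth microdilution in Mueller Hinton broth for Gram-negatives, 2-fold series 0.015–1000 µg/mL, inoculum about 5 × 10^5 CFU/mL. Incubated overnight at 35 °C; MIC = lowest well with no visible growth. Some tests included polymyxin B nonapeptide at a level with no antibacterial activity of its own, compared with PMBN-free controls.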

[3] = system: DNA gyrase (Escherichia coli); assay: Inhibition of cleavable complex ability of DNA gyrase in Escherichia coli
[4] = system: Staphylococcus aureus; assay: Minimum inhibitory concentration of compound against OC6538 Staphylococcus aureus strain; type: functional; in short: as §1
[5] = system: Escherichia coli; assay: Minimum inhibitory concentration of compound against KL-16 Escherichia coli strain; type: functional; in short: as §2
[6] = system: Escherichia coli; assay: Minimum inhibitory concentration of compound against Escherichia coli KL-16 strain; type: functional; in short: as §2

CC(c1ccc2c(c1)Nc1ccccc1S2)N(O)C(=O)c1ccccc1-c1ccccc1C(=O)O (stereo not drawn)
MIC [1]: 62.5 µg/mL (≈ 130 µM)
MIC [2]: > 1000 µg/mL
CC50 [3]: 750 µg/mL (≈ 1550 µM)
MIC [4]: 62.5 µg/mL (≈ 130 µM)
MIC [5]: > 1000 µg/mL

CC(c1ccc2c(ccc3ccccc32)c1)N(O)C(=O)c1ccccc1-c1ccccc1C(=O)O (stereo not drawn)
MIC [1]: 31.2 µg/mL (≈ 67.7 µM)
MIC [2]: 31.2 µg/mL (≈ 67.6 µM)
CC50 [3]: 97.7 µg/mL (≈ 212 µM)
MIC [4]: 31.2 µg/mL (≈ 67.7 µM)
MIC [5]: > 1000 µg/mL

CC(c1ccccc1)N(O)C(=O)c1ccccc1-c1ccccc1C(=O)O (stereo not drawn)
MIC [1]: 1000 µg/mL (≈ 2770 µM)
MIC [2]: 1000 µg/mL (≈ 2770 µM)
MIC [4]: 1000 µg/mL (≈ 2770 µM)
MIC [5]: > 1000 µg/mL

COc1cc(C(C)N(O)C(=O)c2ccccc2-c2ccccc2C(=O)O)cc(OC)c1OC (stereo not drawn)
MIC [1]: 1000 µg/mL (≈ 2210 µM)
MIC [2]: > 1000 µg/mL
MIC [4]: 1000 µg/mL (≈ 2210 µM)
MIC [5]: > 1000 µg/mL

CC(C)C[C@@H]1NC(=O)[C@@H](Cc2ccccc2)NC(=O)[C@H](CCN)NC(=O)[C@@H](NC(=O)[C@H](CCN)NC(=O)[C@@H](N)[C@@H](C)O)CCNC(=O)[C@H]([C@@H](C)O)NC(=O)[C@H](CCN)NC(=O)[C@H](CCN)NC1=O (HELM PEPTIDE1{T.[Dab].[Dab].[Dab].[dF].L.[Dab].[Dab].T}$PEPTIDE1,PEPTIDE1,3:R3-9:R2$$$V2.0)
MIC [2]: 500 µg/mL (≈ 519 µM)
MIC [6]: > 500 µg/mL

CC(c1ccc(N2CCN(c3ccccc3)CC2)cc1)N(O)C(=O)c1ccccc1-c1ccccc1C(=O)O (stereo not drawn)
MIC [1]: 500 µg/mL (≈ 959 µM)
MIC [2]: > 1000 µg/mL
MIC [4]: 500 µg/mL (≈ 959 µM)
MIC [5]: > 1000 µg/mL

CCn1cc(C(=O)O)c(=O)c2ccc(C)nc21 [NALIDIXIC ACID]
MIC [1]: 250 µg/mL (≈ 1080 µM)
MIC [2]: 1 µg/mL (≈ 4.31 µM)
MIC [4]: 500 µg/mL (≈ 2150 µM)
MIC [5]: 8 µg/mL (≈ 34.4 µM)

CC(c1ccc2oc(-c3ccccc3)cc2c1)N(O)C(=O)c1ccccc1-c1ccccc1C(=O)O (stereo not drawn)
MIC [1]: 15.6 µg/mL (≈ 32.7 µM)
MIC [2]: > 1000 µg/mL
CC50 [3]: 62.5 µg/mL (≈ 131 µM)
MIC [4]: 15.6 µg/mL (≈ 32.7 µM)
MIC [5]: > 1000 µg/mL
